Reference: ChEMBL document CHEMBL1138746, “Indolebutylamines as selective 5-HT(1A) agonists” (J Med Chem, 2004)

Legend:
[1] = biological target: D(2) dopamine receptor (Rattus norvegicus, UniProt P61169); test: Displacement of [3H]spiperone from dopamine D2 receptor of rat striatal membranes; assay type: cell membranes, Membrane
Summary of the method: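 Rat striatal membranes (0.3–1.0 mg protein/mL) were incubated with 0.1 nM [3H]spiperone in Tris-HCl buffer (pH 7.1) containing 120 mmol/L NaCl, 5 mmol/L KCl, 1 mmol/L CaCl2, 1 mmol/L MgCl2 and 0.1% ascorbic acid, at 37 °C for 15 min. Bound ligand was separated by filtration with three ice-cold washes. Nonspecific binding was defined with 1 mmol/L (+)-butaclamol. IC50 (50% inhibition of binding) came from 5–10 concentrations, each in triplicate.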

[2] = biological target: T1, 5-hydroxytryptamine receptor 1A (Rattus norvegicus, UniProt P19327); test: Inhibition of 8-OH DPAT bindign to rat hydroxytryptamine 1A receptor in hippocampal membranes
T1 sequence (P19327 whole entry): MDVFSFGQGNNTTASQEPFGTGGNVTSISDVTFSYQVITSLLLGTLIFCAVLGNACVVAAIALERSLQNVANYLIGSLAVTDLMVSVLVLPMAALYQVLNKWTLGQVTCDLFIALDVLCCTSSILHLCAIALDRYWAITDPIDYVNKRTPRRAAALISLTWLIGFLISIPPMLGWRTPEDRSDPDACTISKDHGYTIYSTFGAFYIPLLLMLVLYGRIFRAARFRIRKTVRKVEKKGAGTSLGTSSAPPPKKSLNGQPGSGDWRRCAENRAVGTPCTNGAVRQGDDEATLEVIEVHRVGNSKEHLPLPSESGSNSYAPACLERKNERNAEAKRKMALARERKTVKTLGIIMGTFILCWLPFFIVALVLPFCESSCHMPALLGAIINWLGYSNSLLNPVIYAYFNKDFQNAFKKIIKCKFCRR

D(2) dopamine receptor, sequence (P61169 whole entry): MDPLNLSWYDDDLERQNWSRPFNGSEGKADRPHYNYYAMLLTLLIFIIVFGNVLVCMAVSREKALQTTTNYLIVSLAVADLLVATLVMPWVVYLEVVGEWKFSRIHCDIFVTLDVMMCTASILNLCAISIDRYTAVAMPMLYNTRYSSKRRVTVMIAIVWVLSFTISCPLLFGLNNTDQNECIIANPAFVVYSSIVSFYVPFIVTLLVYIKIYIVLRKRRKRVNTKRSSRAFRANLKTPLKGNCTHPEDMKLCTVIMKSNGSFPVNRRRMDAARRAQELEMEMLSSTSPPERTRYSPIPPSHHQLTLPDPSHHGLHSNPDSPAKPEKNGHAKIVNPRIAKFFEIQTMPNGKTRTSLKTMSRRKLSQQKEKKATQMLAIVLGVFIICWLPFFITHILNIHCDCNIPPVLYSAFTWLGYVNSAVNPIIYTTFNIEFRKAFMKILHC

Structure (SMILES) | IC50 [1] [nM] | IC50 [2] [nM]
COc1ccc2[nH]cc(CCCCN3CC=C(c4ccc5c(c4)OCO5)CC3)c2c1 | > 100 | 0.4
COc1ccc2[nH]cc(CCCCN3CCN(c4ccc5c(c4)CCCO5)CC3)c2c1 | > 100 | 2
COCCOc1ccc(N2CCN(CCCCc3c[nH]c4ccc(OC)cc34)CC2)cc1 | – | 2
COc1ccc2[nH]cc(CCCCN3CCN(c4cc(OC)c(OC)c(OC)c4)CC3)c2c1 | > 100 | 333
COc1ccc2[nH]cc(CCCCN3CCN(c4cc(C)c(OC)c(C)c4)CC3)c2c1 | > 100 | 60
COc1ccc2[nH]cc(CCCCN3CC=C(c4ccccc4)CC3)c2c1 | – | 20
CCCCCOc1ccc2[nH]cc(CCCCN3CCN(c4ccc(OC)cc4)CC3)c2c1 | > 100 | 200
Oc1ccc2[nH]cc(CCCCN3CC=C(c4ccccc4)CC3)c2c1 [ROXINDOLE] | 5.6 | 0.8
COc1ccc(C2=CCN(CCCCc3c[nH]c4ccc(OC)cc34)CC2)cc1 | > 100 | 0.6
COc1ccc2[nH]cc(CCCCN3CCN(c4ccc5c(c4)OCO5)CC3)c2c1 | 100 | 4
Oc1ccc2[nH]cc(CCCCN3CCN(c4ccccc4)CC3)c2c1 | 4.2 | 0.8
CCOCCOCCOc1cccc(N2CCN(CCCCc3c[nH]c4ccc(C(N)=O)cc34)CC2)c1C#N | 28 | 0.9
COc1ccc2[nH]cc(CCCCN3CCN(c4ccc(O[Si](C)(C)C(C)(C)C)cc4)CC3)c2c1 | – | 70
COc1ccc2[nH]cc(CCCCN3CCN(c4ccc5c(c4)OCCO5)CC3)c2c1 | 120 | 0.5
COc1ccc2[nH]cc(CCCCN3CCN(c4ccc5c(c4)CCO5)CC3)c2c1 | > 100 | 0.4
COc1ccc2[nH]cc(CCCCN3CCN(c4ccc(OC)c(OC)c4)CC3)c2c1 | 100 | 10
COc1ccc(N2CCN(CCCCc3c[nH]c4ccc(OC5CCCC5)cc34)CC2)cc1 | > 100 | 90
NC(=O)c1ccc2[nH]cc(CCCCN3CCN(c4ccc5c(c4)OCCO5)CC3)c2c1 | 40 | 0.2
COc1ccc2[nH]cc(CCCCN3CC=C(c4ccc(O)cc4)CC3)c2c1 | ~100 | 0.4

Now from value to compound:

IC50 [1] [nM] | IC50 [2] [nM] | Structure (SMILES)
1.2 | 0.1 | COc1ccccc1N1CCN(CCCCc2c[nH]c3ccc(C(N)=O)cc23)CC1
> 100 | 0.1 | CC(=O)Nc1ccc(N2CCN(CCCCc3c[nH]c4ccc(C(N)=O)cc34)CC2)cc1
300 | 2 | CCOc1ccc2[nH]cc(CCCCN3CCN(c4ccc(OC)cc4)CC3)c2c1
> 100 | 1 | COc1ccc2[nH]cc(CCCCN3CCN(c4ccc(OC(C)=O)cc4)CC3)c2c1
> 100 | 0.5 | NC(=O)c1ccc2[nH]cc(CCCCN3CCN(c4ccc5c(c4)CCO5)CC3)c2c1
> 100 | 0.5 | COc1ccc(N2CCN(CCCCc3c[nH]c4ccc(OC(C)=O)cc34)CC2)cc1
32 | 20 | COc1ccc2[nH]cc(CCCCN3CCN(c4ccccc4)CC3)c2c1
31 | 40 | COC(=O)c1ccc2[nH]cc(CCCCN3CCN(c4ccccc4)CC3)c2c1
> 100 | 0.8 | CCOc1ccc(N2CCN(CCCCc3c[nH]c4ccc(OC)cc34)CC2)cc1
156 | 0.2 | NC(=O)c1ccc2[nH]cc(CCCCN3CCN(c4ccc(O)cc4)CC3)c2c1
17 | 0.1 | NC(=O)c1ccc2[nH]cc(CCCCN3CCC(c4ccccc4)CC3)c2c1
> 100 | 3 | COc1ccc2[nH]cc(CCCCN3CCN(c4ccc(NC(C)=O)cc4)CC3)c2c1
53 | 2 | COc1ccc2[nH]cc(CCCCN3CCN(c4ccc(O)cc4)CC3)c2c1
> 100 | 0.7 | COc1c(Cl)cc(N2CCN(CCCCc3c[nH]c4ccc(C(N)=O)cc34)CC2)cc1Cl
> 100 | 8 | COC(=O)c1ccc2[nH]cc(CCCCN3CCN(c4ccc(OC)cc4)CC3)c2c1
7 | 0.1 | NC(=O)c1ccc2[nH]cc(CCCCN3CCN(c4ccccc4)CC3)c2c1
1000 | 100 | O=C(O)c1ccc2[nH]cc(CCCCN3CCC(c4ccccc4)CC3)c2c1
– | 24 | COc1ccc2[nH]cc(CCCCN3CCN(c4ccc(OC(=O)C(C)(C)C)cc4)CC3)c2c1
> 100 | 40 | O=C(O)c1ccc2[nH]cc(CCCCN3CCN(c4ccccc4)CC3)c2c1
6.2 | 0.2 | N#Cc1ccccc1N1CCN(CCCCc2c[nH]c3ccc(C(N)=O)cc23)CC1
80 | 1 | Oc1ccc2[nH]cc(CCCCN3CCC(c4ccccc4)CC3)c2c1
97 | 0.3 | NC(=O)c1ccc2[nH]cc(CCCCN3CCN(c4ccccc4C(N)=O)CC3)c2c1
> 100 | 34 | COc1ccc(N2CCN(CCCCc3c[nH]c4ccc(OCc5ccccc5)cc34)CC2)cc1
100 | 0.07 | COc1ccc(N2CCN(CCCCc3c[nH]c4ccc(C(N)=O)cc34)CC2)c(OC)c1
220 | 30 | COc1ccc2[nH]cc(CCCCN3CCN(c4ccc(OCc5ccccc5)cc4)CC3)c2c1
113 | 20 | COC(=O)c1ccc2[nH]cc(CCCCN3CCC(c4ccccc4)CC3)c2c1
5 | 0.01 | N#Cc1c(F)cccc1N1CCN(CCCCc2c[nH]c3ccc(C(N)=O)cc23)CC1
